Assay results as given in ChEMBL document CHEMBL1255250, “Microbicidal properties and cytocidal selectivity of rhesus macaque theta defensins” (Antimicrob Agents Chemother, 2008).
Activity calls are given as the source filed them. No cut-off for these calls is given here. Where a SMILES comes first, the peptide text is derived from it. Bridges are numbered along the chain shown (N, C = ends).

Legend:
Staphylococcus aureus [1] = assay: Microbicidal activity against Staphylococcus aureus 502a at 5 ug/ml in presence of <= 80 mM NaCl; type: functional, organism-based
How it was run: (§1)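 S. aureus in log phase was incubated with 5 μg/ml peptide in 10 mM PIPES, pH 7.4, containing increasing NaCl for 2 h at 37°C. Killing was determined by colony counting and expressed as a percentage of killing in buffer alone.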

Staphylococcus aureus [2] = assay: Microbicidal activity against Staphylococcus aureus 502a at 5 ug/ml in presence of 160 mM NaCl; type: functional, organism-based; how it was run: as §1
Candida albicans [3] = assay: Microbicidal activity against Candida albicans 16820 using PIPES buffer in presence of NaCl; type: functional, organism-based
How it was run: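 Log-phase C. albicans was incubated with peptide in 10 mM PIPES, pH 7.4, supplemented with NaCl, for 2 h at 37°C. Survivors were plated on Sabouraud dextrose agar and counted after 18–24 h at 37°C.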

Staphylococcus aureus [4] = assay: Microbicidal activity against Staphylococcus aureus 502a using 10 mM PIPES buffer in presence of 154 mM NaCl; type: functional, organism-based
How it was run: (§2)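 Log-phase S. aureus was exposed to increasing peptide concentrations for 2 h at 37°C. Buffer was 10 mM PIPES, Tris-HCl or sodium phosphate, pH 7.4, with or without 154 mM NaCl. Killing was read by colony counting.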

Staphylococcus aureus [5] = assay: Microbicidal activity against Staphylococcus aureus 502a using 10 mM Tris-HCl buffer in presence of 154 mM NaCl; type: functional, organism-based; how it was run: as §2
Staphylococcus aureus [6] = assay: Microbicidal activity against Staphylococcus aureus 502a using 10 mM sodium phosphate buffer in presence of 154 mM NaCl; type: functional, organism-based; how it was run: as §2
Staphylococcus aureus [7] = assay: Microbicidal activity against Staphylococcus aureus 502a in presence of 1.2 mM Calcium ions; type: functional, organism-based
Escherichia coli [8] = assay: Microbicidal activity against Escherichia coli ML35 in presence of 1.2 mM Calcium ions; type: functional, organism-based
How it was run: (§3)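 Log-phase E. coli ML35 or C. albicans was incubated with increasing peptide concentrations in 10 mM PIPES, pH 7.4. The buffer contained 1.2 mM CaCl2 and 0.8 mM MgCl2, or no added divalent salts. Incubation was 2 h at 37°C, and survivors were counted as colonies.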

Candida albicans [9] = assay: Microbicidal activity against Candida albicans 16820 in presence of 1.2 mM Calcium ions; type: functional, organism-based; how it was run: as §3
Staphylococcus aureus [10] = assay: Microbicidal activity against Staphylococcus aureus 502a in presence of 0.8 mM Magnesium ions; type: functional, organism-based
Escherichia coli [11] = assay: Microbicidal activity against Escherichia coli ML35 in presence of 0.8 mM Magnesium ions; type: functional, organism-based; how it was run: as §3
Candida albicans [12] = assay: Microbicidal activity against Candida albicans 16820 in presence of 0.8 mM Magnesium ions; type: functional, organism-based; how it was run: as §3
Staphylococcus aureus [13] = assay: Microbicidal activity against Staphylococcus aureus 502a at 0.5 to 2 ug/ml in presence of 10% human serum; type: functional, organism-based
How it was run: (§4)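 S. aureus was incubated with a dose series of peptide in 10 mM PIPES, pH 7.4, containing 10% normal human serum. Bacterial killing was determined by colony counting and expressed as a percentage of killing in incubations lacking serum.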

Staphylococcus aureus [14] = assay: Microbicidal activity against Staphylococcus aureus 502a at >= 2 ug/ml in presence of 10% human serum; type: functional, organism-based; how it was run: as §4
Escherichia coli [15] = assay: Microbicidal activity against Escherichia coli ML35 at <=8 ug/ml in presence of 10% heat-inactivated human serum; type: functional, organism-based
How it was run: (§5)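 Human serum was heat-inactivated at 55°C for 30 min and clarified by centrifugation. E. coli was then exposed to a dose series of peptide in 10 mM PIPES, pH 7.4, with 10% of this serum. Killing was counted as colonies and expressed relative to incubations without serum.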

Escherichia coli [16] = assay: Microbicidal activity against Escherichia coli ML35 at 16 ug/ml in presence of 10% heat-inactivated human serum; type: functional, organism-based; how it was run: as §5
Escherichia coli [17] = assay: Microbicidal activity against Escherichia coli ML35 assessed as induction of cytoplasmic membrane permeabilization at 1 ug/ml; type: functional, organism-based
How it was run: (§6)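 Log-phase E. coli ML35 (1–2 × 10^6 CFU/ml) was incubated with peptide (0–8 μg/ml final) in 10 mM PIPES, pH 7.4, containing 3 mM ONPG. ONPG hydrolysis was followed at 405 nm for 60 min. The rate was taken as the highest kinetic slope and corrected for peptide inhibition of β-galactosidase measured cell-free.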

[18] = Inhibition of beta-galactosidase in cell-free system assessed as inhibition of o-nitrophenyl-beta-d-galactopyranoside hydrolysis
[19] = molecular target: Beta-galactosidase (Escherichia coli) (UniProt Q8VNN2); assay: Inhibition of Escherichia coli ML35 Beta-galactosidase assessed as inhibition of o-nitrophenyl-beta-d-galactopyranoside hydrolysis at 4 ug/ml
Staphylococcus aureus [20] = assay: Microbicidal activity against Staphylococcus aureus 502a; type: functional
How it was run: (§7)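 Log-phase organisms (1–2 × 10^6 CFU/ml) were exposed to serially diluted peptide (0.05–10.0 μg/ml final) in 10 mM PIPES, pH 7.4, with 5 mM glucose for 2 h at 37°C. Aliquots were serially diluted 1:10 to 1:10^6 in Trypticase soy or Sabouraud broth and grown 24–48 h at 37°C. MMC was the lowest concentration giving 99.9% viability loss in at least two experiments.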

[21] = molecular target: Beta-galactosidase (Escherichia coli) (UniProt Q8VNN2); assay: Inhibition of Escherichia coli ML35 Beta-galactosidase assessed as hydrolysis of o-nitrophenyl-beta-d-galactopyranoside at 2 ug/ml
[22] = Toxicity in human Erythrocyte assessed as concentration required to achieve 3% hemolysis; type: cell-based
Escherichia coli [23] = assay: Microbicidal activity against Escherichia coli ML35; type: functional; how it was run: as §7
Candida albicans [24] = assay: Microbicidal activity against Candida albicans 16820; type: functional; how it was run: as §7
[25] = molecular target: Beta-galactosidase (Escherichia coli) (UniProt Q8VNN2); assay: Inhibition of Escherichia coli ML35 beta-galactosidase assessed as inhibition of o-nitrophenyl-beta-d-galactopyranoside hydrolysis at 1 ug/ml after 60 mins; how it was run: as §6
[26] = Toxicity in human Erythrocyte assessed as hemolysis at 100 ug/ml; type: cell-based
How it was run: (§8)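 Erythrocytes from EDTA-anticoagulated human donor blood were washed in PBS or PiBS containing 4 mM EDTA, then resuspended without EDTA at 2% (vol/vol). Cells were incubated with peptide (0.3–100 μg/ml final) for 1 h at 37°C, with or without 10% autologous serum. Supernatant A405 was expressed relative to 1% Nonidet P-40 lysis.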

[27] = Toxicity in human Erythrocyte assessed as hemolysis at 100 ug/ml in presence of 10% serum; type: cell-based; how it was run: as §8
[28] = Selectivity index, ratio of MMC for Staphylococcus aureus 502a to hemolytic activity for human erythrocytes
Candida albicans [29] = assay: Microbicidal activity against Candida albicans 16820 assessed as log reduction in microbial count at 10 ug/ml using PIPES buffer
Hs68 [30] = assay: Cytotoxicity against human HS68 cells at <=100 ug/ml by MTT assay in presence of 0.4% FBS; type: cell-based
How it was run: (§9)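 HS68 fibroblasts were grown in DMEM with 10% FBS and penicillin/streptomycin at 37°C and 5% CO2. Cells were seeded at 5 × 10^3 per well for 18 h. Medium was then switched to antibiotic-free DMEM with 0.4% or 10% FBS, as each line states, and peptide was added at 0–100 μg/ml for 1 h at 37°C. Wells were refed with growth medium and read by MTT in triplicate against no-peptide wells.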

Hs68 [31] = assay: Cytotoxicity against human HS68 cells at <=100 ug/ml by MTT assay in presence of 10% FBS; type: cell-based; how it was run: as §9

Chain of Beta-galactosidase (Escherichia coli) (Q8VNN2 whole entry, looked up): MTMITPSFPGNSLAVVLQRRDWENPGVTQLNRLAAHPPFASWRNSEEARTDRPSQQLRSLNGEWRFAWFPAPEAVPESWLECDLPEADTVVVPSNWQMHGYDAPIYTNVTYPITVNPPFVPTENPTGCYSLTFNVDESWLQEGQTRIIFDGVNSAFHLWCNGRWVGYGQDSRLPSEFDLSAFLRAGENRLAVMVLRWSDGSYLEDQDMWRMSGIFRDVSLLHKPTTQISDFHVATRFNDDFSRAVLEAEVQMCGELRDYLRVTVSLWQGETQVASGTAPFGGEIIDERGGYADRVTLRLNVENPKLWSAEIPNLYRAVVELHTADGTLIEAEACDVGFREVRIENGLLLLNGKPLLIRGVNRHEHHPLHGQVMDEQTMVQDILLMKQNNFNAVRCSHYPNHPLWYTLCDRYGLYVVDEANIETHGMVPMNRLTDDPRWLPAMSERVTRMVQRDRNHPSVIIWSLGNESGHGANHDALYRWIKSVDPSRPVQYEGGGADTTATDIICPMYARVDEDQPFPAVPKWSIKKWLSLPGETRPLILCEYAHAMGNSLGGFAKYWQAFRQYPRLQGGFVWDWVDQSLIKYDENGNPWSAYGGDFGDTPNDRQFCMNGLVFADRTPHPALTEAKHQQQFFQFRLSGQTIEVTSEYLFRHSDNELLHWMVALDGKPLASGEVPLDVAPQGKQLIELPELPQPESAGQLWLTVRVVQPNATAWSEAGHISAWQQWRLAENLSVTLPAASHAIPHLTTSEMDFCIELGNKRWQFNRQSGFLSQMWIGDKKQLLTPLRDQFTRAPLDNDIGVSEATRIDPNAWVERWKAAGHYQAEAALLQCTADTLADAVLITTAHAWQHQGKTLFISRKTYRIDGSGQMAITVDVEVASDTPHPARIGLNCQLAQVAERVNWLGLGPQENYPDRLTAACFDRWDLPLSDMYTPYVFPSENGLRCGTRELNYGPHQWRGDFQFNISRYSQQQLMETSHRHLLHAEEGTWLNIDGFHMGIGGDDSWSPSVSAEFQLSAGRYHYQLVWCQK

Row | SMILES | Activity (Staphylococcus aureus [1]) | Activity (Staphylococcus aureus [2]) | Activity (Candida albicans [3]) | Activity (Staphylococcus aureus [4]) | Activity (Staphylococcus aureus [6]) | Activity (Staphylococcus aureus [7]) | Activity (Escherichia coli [8]) | Activity (Candida albicans [9]) | Activity (Staphylococcus aureus [10]) | Activity (Escherichia coli [11]) | Activity (Candida albicans [12]) | Activity (Staphylococcus aureus [14]) | Activity (Escherichia coli [15]) | Activity (Escherichia coli [16]) | Activity (Escherichia coli [17]) | MMC (Staphylococcus aureus [20]) [µg/mL] | Activity [22] [µg/mL] | MMC (Escherichia coli [23]) [µg/mL] | MMC (Candida albicans [24]) [µg/mL] | Activity [27] | further results
1 | CC[C@H](C)[C@@H]1NC(=O)[C@@H]2CSSC[C@H](NC(=O)[C@H](CCCNC(=N)N)NC(=O)[C@@H]3CSSC[C@H](NC1=O)C(=O)N[C@@H]([C@H](C)O)C(=O)N[C@@H](CCCNC(=N)N)C(=O)NCC(=O)N[C@H](Cc1ccccc1)C(=O)N3)C(=O)N[C@@H](CC(C)C)C(=O)N[C@@H]1CSSC[C@@H](NC(=O)[C@H](C(C)C)NC(=O)CNC(=O)[C@H](CCCNC(=N)N)NC(=O)[C@H](CCCNC(=N)N)NC1=O)C(=O)N[C@@H](CCCNC(=N)N)C(=O)N2 | Active | inactive | inactive | Active | Active | Active | Active | inactive | Active | Active | inactive | Active | inactive | Active | Active | – | – | – | – | – | Activity (Staphylococcus aureus [5]): Active; Activity (Staphylococcus aureus [13]): inactive; inhibition [18]: Dose-dependent effect; inhibition [19]: 36%
2 | CC[C@H](C)[C@@H]1NC(=O)C2CSSCC(NC(=O)[C@H](CCCNC(=N)N)NC(=O)[C@@H]3CSSC[C@H](NC1=O)C(=O)N[C@@H]([C@@H](C)O)C(=O)N[C@@H](CCCNC(=N)N)C(=O)NCC(=O)N[C@@H](Cc1ccccc1)C(=O)N3)C(=O)N[C@@H]([C@@H](C)CC)C(=O)N[C@H]1CSSC[C@H](NC(=O)[C@H](Cc3ccccc3)NC(=O)CNC(=O)[C@H](CCCNC(=N)N)NC(=O)[C@H]([C@@H](C)O)NC1=O)C(=O)N[C@@H](CCCNC(=N)N)C(=O)N2 (single isomer, unassigned) | Active | inactive | inactive | inactive | inactive | Active | Active | inactive | Active | Active | inactive | Active | inactive | Active | inactive | 1.5 | 21 | 2.3 | 3 | Non-toxic | inhibition [21]: 78%; Activity (Staphylococcus aureus [13]): inactive; inhibition [25]: Active; Activity [26]: Non-toxic; Selectivity Index [28]: 14; FC (Candida albicans [29]): >3
3 | CC[C@H](C)[C@@H]1NC(=O)[C@@H]2CSSC[C@H](NC(=O)[C@H](CCCNC(=N)N)NC(=O)[C@@H]3CSSC[C@H](NC1=O)C(=O)N[C@@H]([C@@H](C)O)C(=O)N[C@@H](CCCNC(=N)N)C(=O)NCC(=O)N[C@@H](Cc1ccccc1)C(=O)N3)C(=O)N[C@@H](CC(C)C)C(=O)N[C@H]1CSSC[C@H](NC(=O)[C@H](C(C)C)NC(=O)CNC(=O)[C@H](CCCNC(=N)N)NC(=O)[C@H](CCCNC(=N)N)NC1=O)C(=O)N[C@@H](CCCNC(=N)N)C(=O)N2 [listing 1 of 2 here] | – | – | – | – | – | – | – | – | – | – | – | – | – | – | – | 1 | – | 2 | 1 | – | Selectivity Index [28]: 5.5; FC (Candida albicans [29]): >3
4 | CC(C)C[C@@H]1NC(=O)[C@@H]2CSSC[C@H](NC(=O)[C@H](CCCNC(=N)N)NC(=O)[C@@H]3CSSC[C@H](NC1=O)C(=O)N[C@@H](CCCNC(=N)N)C(=O)N[C@@H](CCCNC(=N)N)C(=O)NCC(=O)N[C@@H](C(C)C)C(=O)N3)C(=O)N[C@@H](CC(C)C)C(=O)N[C@H]1CSSC[C@H](NC(=O)[C@H](C(C)C)NC(=O)CNC(=O)[C@H](CCCNC(=N)N)NC(=O)[C@H](CCCNC(=N)N)NC1=O)C(=O)N[C@@H](CCCNC(=N)N)C(=O)N2 (cyclo(CLCRRGVCRCLCRRGVCR); disulfide 1-10, 3-8, 12-17) | Active | inactive | inactive | Active | Active | Active | Active | inactive | Active | Active | inactive | Active | inactive | Active | Active | 1 | 6.2 | 2 | 1 | Non-toxic | Activity (Staphylococcus aureus [5]): Active; inhibition [18]: Dose-dependent effect; inhibition [19]: 36%; inhibition [25]: Active; Activity [26]: Non-toxic; Selectivity Index [28]: 6.2; FC (Candida albicans [29]): >3
5 | CC[C@H](C)[C@@H]1NC(=O)[C@@H]2CSSC[C@H](NC(=O)[C@H](CCCNC(=N)N)NC(=O)[C@@H]3CSSC[C@H](NC1=O)C(=O)N[C@@H]([C@@H](C)O)C(=O)N[C@@H](CCCNC(=N)N)C(=O)NCC(=O)N[C@@H](Cc1ccccc1)C(=O)N3)C(=O)N[C@@H](CC(C)C)C(=O)N[C@H]1CSSC[C@H](NC(=O)[C@H](C(C)C)NC(=O)CNC(=O)[C@H](CCCNC(=N)N)NC(=O)[C@H](CCCNC(=N)N)NC1=O)C(=O)N[C@@H](CCCNC(=N)N)C(=O)N2 [listing 2 of 2 here] | – | – | – | – | – | – | – | – | – | – | – | – | – | – | – | – | 5.5 | – | – | Non-toxic | Activity (Hs68 [30]): Non-toxic; Activity (Hs68 [31]): Non-toxic
